Results reported in ChEMBL document CHEMBL1122701, “Antiestrogens. 2. Structure-activity studies in a series of 3-aroyl-2-arylbenzo[b]thiophene derivatives leading to [6-hydroxy-2-(4-hydroxyphenyl)benzo[b]thien-3-yl] [4-[2-(1-piperidinyl)ethoxy]-phenyl]methanone hydrochloride (LY156758), a remarkably effective estrogen antagonist with only minimal …” (1984).
Several values for one entry are separate records, joined by “and”; a condition that tells them apart may be missing. Equal entries are not always repeated.

Tests used:
[1] = organism: Rattus norvegicus; assay: The compound was tested for anti-uterotrophic activity in immature rats(Dosage 1 ug); format: functional
How it was run: (§1)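 Holtzman rats, immature (19-20 days, 40-45 g), in groups of six. Each rat received estradiol 1 µg/day sc in corn oil plus compound sc in corn oil as a daily per-rat dose, for 3 days. Rats killed on day 4. Inhibition of estradiol-driven uterine wet weight (weighed to 0.1 mg).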

[2] = organism: Rattus norvegicus; assay: The compound was tested for uterotropic activity in immature rats(Dosage 1000 ug); format: functional
How it was run: (§2)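 Holtzman rats, immature (19-20 days, 40-45 g), in groups of six. Compound given subcutaneously in corn oil as a daily per-rat dose for 3 days. Rats killed on day 4 and uterine wet weight recorded to the nearest 0.1 mg.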

[3] = organism: Rattus norvegicus; assay: The compound was tested for anti-uterotrophic activity in immature rats(Dosage 100 ug); format: functional; how it was run: as §1
[4] = organism: Rattus norvegicus; assay: The compound was tested for anti-uterotrophic activity in immature rats(Dosage 1000 ug); format: functional; how it was run: as §1
[5] = organism: Rattus norvegicus; assay: The compound was tested for anti-uterotrophic activity in immature rats(Dosage 10 microg); format: functional; how it was run: as §1
[6] = organism: Rattus norvegicus; assay: The compound was tested for uterotropic activity in immature rats(Dosage 10 ug); format: functional; how it was run: as §2
[7] = organism: Rattus norvegicus; assay: The compound was tested for uterotropic activity in immature rats(Dosage 1 ug); format: functional; how it was run: as §2
[8] = organism: Rattus norvegicus; assay: The compound was tested for uterotropic activity in immature rats(Dosage 100 ug); format: functional; how it was run: as §2
[9] = test system: Rattus norvegicus; assay: The compound was tested for no of tumors with complete remission at 1 mg/kg dose after peroral administration (experiment-I); format: functional; settings: route oral
How it was run: (§3)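 DMBA-induced mammary tumors in female Sprague-Dawley rats. Compound given orally twice daily in PEG-400:water (1:1) for 21 days; controls received vehicle alone. Tumors measured by caliper at start and weekly; area is largest × smallest diameter. Tumors scored as complete or partial remission, no change or progression. Mean ± SE.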

[10] = test system: Rattus norvegicus; assay: The compound was tested for the progression of no of tumors at 10 mg/kg dose after peroral administration (experiment-2); format: functional; settings: route oral; how it was run: as §3
[11] = test system: Rattus norvegicus; assay: The compound was tested for the no of tumors at 1 mg/kg dose start of the experiment after peroral administration (experiment-I); format: functional; settings: route oral; how it was run: as §3
[12] = test system: Rattus norvegicus; assay: The compound was tested for the progression of no of tumors at 10 mg/kg dose after peroral administration (experiment-I); format: functional; settings: route oral; how it was run: as §3
[13] = test system: Rattus norvegicus; assay: The compound was tested for the no of tumors at 10 mg/kg dose start of the experiment after peroral administration (experiment-I); format: functional; settings: route oral; how it was run: as §3
[14] = test system: Rattus norvegicus; assay: The compound was tested for the no of tumors at 10 mg/kg dose finish of the experiment after peroral administration (experiment-I); format: functional; settings: route oral; how it was run: as §3
[15] = test system: Rattus norvegicus; assay: The compound was tested for no of tumors without change at 10 mg/kg dose after peroral administration (experiment-I); format: functional; settings: route oral; how it was run: as §3
[16] = test system: Rattus norvegicus; assay: The compound was tested for the progression of no of tumors at 1 mg/kg dose after peroral administration (experiment-I); format: functional; settings: route oral; how it was run: as §3
[17] = test system: Rattus norvegicus; assay: The compound was tested for no of tumors with partial remission at 1 mg/kg dose after peroral administration (experiment-I); format: functional; settings: route oral; how it was run: as §3
[18] = test system: Rattus norvegicus; assay: The compound was tested for no of tumors without change at 10 mg/kg dose after peroral administration (experiment-2); format: functional; settings: route oral; how it was run: as §3
[19] = test system: Rattus norvegicus; assay: The compound was tested for no of tumors with partial remission at 10 mg/kg dose after peroral administration (experiment-2); format: functional; settings: route oral; how it was run: as §3
[20] = test system: Rattus norvegicus; assay: The compound was tested for the growth of mammary tumors in rats at 1 mg/kg dose after peroral administration at the end of the exp-1; format: functional; settings: route oral; how it was run: as §3
[21] = test system: Rattus norvegicus; assay: The compound was tested for no of tumors with partial remission at 10 mg/kg dose after peroral administration (experiment-I); format: functional; settings: route oral; how it was run: as §3
[22] = test system: Rattus norvegicus; assay: The compound was tested for no of tumors without change at 1 mg/kg dose after peroral administration (experiment-I); format: functional; settings: route oral; how it was run: as §3
[23] = test system: Rattus norvegicus; assay: The compound was tested for the % change of tumor area at 10 mg/kg dose after peroral administration (experiment-2); settings: route oral
[24] = test system: Rattus norvegicus; assay: The compound was tested for the no of tumors at 10 mg/kg dose finish of the experiment after peroral administration (experiment-2); format: functional; settings: route oral; how it was run: as §3
[25] = test system: Rattus norvegicus; assay: The compound was tested for no of tumors with complete remission at 10 mg/kg dose after peroral administration (experiment-2); format: functional; settings: route oral; how it was run: as §3
[26] = test system: Rattus norvegicus; assay: The compound was tested for the no of tumors at 10 mg/kg dose start of the experiment after peroral administration (experiment-2); format: functional; settings: route oral; how it was run: as §3
[27] = test system: Rattus norvegicus; assay: The compound was tested for no of tumors with complete remission at 10 mg/kg dose after peroral administration (experiment-I); format: functional; settings: route oral; how it was run: as §3
[28] = test system: Rattus norvegicus; assay: The compound was tested for the no of tumors at 1 mg/kg dose finish of the experiment after peroral administration (experiment-I); format: functional; settings: route oral; how it was run: as §3
[29] = test system: Rattus norvegicus; assay: The compound was tested for the % change of tumor area at 1 mg/kg dose after peroral administration (experiment-I); format: functional; settings: route oral; how it was run: as §3
[30] = organism: Rattus norvegicus; assay: The compound was tested for uterotropic activity in immature rats(Dosage 0.1 ug); format: functional; how it was run: as §2
[31] = test system: Rattus norvegicus; assay: The compound was tested for the growth of tumors at 10 mg/kg dose finish of the experiment after peroral administration (experiment-2); format: functional; settings: route oral; how it was run: as §3
[32] = test system: Rattus norvegicus; assay: The compound was tested for the growth of tumors at 10 mg/kg dose start of the experiment after peroral administration (experiment-2); format: functional; settings: route oral; how it was run: as §3
[33] = test system: Rattus norvegicus; assay: The compound was tested for the growth of mammary tumors in rats at 10 mg/kg dose after peroral administration at the end of the exp-2; format: functional; settings: route oral; how it was run: as §3
[34] = test system: Rattus norvegicus; assay: The compound was tested for serum prolactin level in rats at 10 mg/kg dose after peroral administration; format: functional, organism-based; parameters: dose 10 mg/kg
[35] = test system: Rattus norvegicus; assay: The compound was tested for serum prolactin level in rats at 1 mg/kg dose after peroral administration; format: functional, organism-based; parameters: dose 1 mg/kg
[36] = test system: Rattus norvegicus; assay: The compound was tested for serum prolactin level in rats at 1 mg/kg dose after peroral administration exp1; format: functional, organism-based; parameters: dose 1 mg/kg
[37] = test system: Rattus norvegicus; assay: The compound was tested for serum LH level in rats at 1 mg/kg dose after peroral administration; format: functional, organism-based; parameters: dose 1 mg/kg

## O=C(c1ccc(OCCN2CCCCCC2)cc1)c1c(-c2ccc(O)cc2)sc2cc(O)ccc12
[1]
  Mean uterine weight: 56.3 mg
[2]
  Mean uterine weight: 40.1 mg
[3]
  Mean uterine weight: 39.7 mg
[4]
  Mean uterine weight: 36.7 mg
[5]
  Mean uterine weight: 52.7 mg
[6]
  Mean uterine weight: 46.6 mg
[7]
  Mean uterine weight: 52.7 mg
[8]
  Mean uterine weight: 43.9 mg

## Cl.O=C(c1ccc(OCCN2CCCCC2)cc1)c1c(-c2ccc(O)cc2)sc2cc(O)ccc12 [RALOXIFENE HYDROCHLORIDE]
[9]
  No. of tumours: 1
[10]
  No. of tumours: 2
[11]
  No. of tumours: 9
[12]
  No. of tumours: 4
[13]
  No. of tumours: 9
[14]
  No. of tumours: 13
[15]
  No. of tumours: 2
[16]
  No. of tumours: 2
[17]
  No. of tumours: 2
[18]
  No. of tumours: 1
[19]
  No. of tumours: 2
[20]
  Tumor area: 33.3 mm**2 and <77.3 mm**2
[21]
  No. of tumours: 2
[22]
  No. of tumours: 4
[23]
  % change tumor area: 417%
[24]
  No. of tumours: 5
[25]
  No. of tumours: 4
[26]
  No. of tumours: 9
[27]
  No. of tumours: 1
[28]
  No. of tumours: 9
[29]
  % change tumor area: 132% and 378%

## CC(C)N(CCOc1ccc(C(=O)c2c(-c3ccc(O)cc3)sc3cc(O)ccc23)cc1)C(C)C
[1]
  Mean uterine weight: 60.1 mg
[2]
  Mean uterine weight: 60.4 mg
[3]
  Mean uterine weight: 69.5 mg
[4]
  Mean uterine weight: 70.2 mg
[5]
  Mean uterine weight: 58.7 mg
[6]
  Mean uterine weight: 50 mg
[7]
  Mean uterine weight: 37.3 mg
[8]
  Mean uterine weight: 62.1 mg

## O=C(c1ccc(OCCN2CCCC2)cc1)c1c(-c2ccc(O)cc2)sc2cc(O)ccc12 [LY-117018]
[1]
  Mean uterine weight: 61.7 mg
[2]
  Mean uterine weight: 40.7 mg
[3]
  Mean uterine weight: 42.7 mg
[4]
  Mean uterine weight: 36.1 mg
[5]
  Mean uterine weight: 44.5 mg
[6]
  Mean uterine weight: 46.6 mg
[7]
  Mean uterine weight: 55.1 mg
[8]
  Mean uterine weight: 43.9 mg

## O=C(c1ccc(OCCN2CCCCC2)cc1)c1c(-c2ccc(O)cc2)sc2cc(O)ccc12 [RALOXIFENE]
[1]
  Mean uterine weight: 48.7 mg
[2]
  Mean uterine weight: 35.4 mg
[3]
  Mean uterine weight: 32.5 mg
[4]
  Mean uterine weight: 28.9 mg
[5]
  Mean uterine weight: 36.7 mg
[6]
  Mean uterine weight: 42.2 mg
[7]
  Mean uterine weight: 48.6 mg
[8]
  Mean uterine weight: 42.7 mg

## C[C@]12CC[C@@H]3c4ccc(O)cc4CC[C@H]3[C@@H]1CC[C@@H]2O [ESTRADIOL]
[30]
  Mean uterine weight: 82.3 mg

## CN(C)CCOc1ccc(C(=O)c2c(-c3ccc(O)cc3)sc3cc(O)ccc23)cc1
[1]
  Mean uterine weight: 54.7 mg
[2]
  Mean uterine weight: 71.5 mg
[3]
  Mean uterine weight: 64.7 mg
[4]
  Mean uterine weight: 70.8 mg
[5]
  Mean uterine weight: 54.3 mg
[6]
  Mean uterine weight: 55 mg
[7]
  Mean uterine weight: 44.6 mg
[8]
  Mean uterine weight: 66 mg

## CC/C(=C(\c1ccccc1)c1ccc(OCCN(C)C)cc1)c1ccccc1 [TAMOXIFEN]
[31]
  No. of tumours: 7
[10]
  No. of tumours: 3
[1]
  Mean uterine weight: 64.1 mg
[2]
  Mean uterine weight: 70.1 mg
[32]
  No. of tumours: 11
[33]
  Tumor area: 43.4 mm**2 and <46.4 mm**2
[18]
  No. of tumours: 2
[19]
  No. of tumours: 3
[3]
  Mean uterine weight: 72.1 mg
[4]
  Mean uterine weight: 74.1 mg
[5]
  Mean uterine weight: 62.1 mg
[6]
  Mean uterine weight: 64.8 mg
[23]
  % change tumor area: 7
[34]
  Serum prolactin level: 0.000126 mg/mL
[25]
  No. of tumours: 3
[7]
  Mean uterine weight: 38.9 mg
[8]
  Mean uterine weight: 65.6 mg

## O=C(c1ccc(OCCN2CCCCC2)cc1)c1c(-c2ccc(O)cc2)sc2cc(O)ccc12
[35]
  Serum prolactin level: 7.24e-05 mg/mL
[34]
  Serum prolactin level: 0.000711 mg/mL
[36]
  Serum prolactin level: 0.000204 mg/mL
[37]
  Serum LH level: 3.08e-05 mg/mL and 2.77e-05 mg/mL

## CCN(CC)CCOc1ccc(C(=O)c2c(-c3ccc(O)cc3)sc3cc(O)ccc23)cc1
[1]
  Mean uterine weight: 56.2 mg
[2]
  Mean uterine weight: 66.5 mg
[3]
  Mean uterine weight: 66.4 mg
[4]
  Mean uterine weight: 66 mg
[5]
  Mean uterine weight: 61.3 mg
[6]
  Mean uterine weight: 53.6 mg
[7]
  Mean uterine weight: 45.4 mg
[8]
  Mean uterine weight: 67.6 mg
